Measured values pooled from the literature.
Protocols differ between the studies behind these lines.
Target: Homeodomain-interacting protein kinase 2 (HIPK2, Homo sapiens, UniProt Q9H2X6)

O=C(NCCCN1CCOCC1)c1ccc(Nc2nccc(-c3cc4ccccc4s3)n2)cc1 — remaining binding (binding; competition with immobilised ligand; 1 µM): 34%
CCN1CCN(Cc2ccc(C(=O)Nc3ccc(C)c(Oc4ccc5c(c4)CC(=O)N5)c3)cc2C(F)(F)F)CC1 — remaining binding (binding; competition with immobilised ligand; 1 µM): 100%
O=C(c1ccc(Nc2nccc(-c3cc4ccccc4s3)n2)cc1)N1CCC(N2CCCC2)CC1 — remaining binding (binding; competition with immobilised ligand; 1 µM): 8.8%
COc1ccnn2ncc(-c3ccnc(N(C)C)n3)c12 — remaining binding (binding; 1 µM): 71%
CNC(=O)[C@@H]1CC[C@@H](n2c(-c3ccc4cnccc4c3)nc3ccc(C(=O)NCc4cccc(C(N)=O)c4)cc32)C1 — remaining binding (binding; competition with immobilised ligand; 1 µM): 100%
O=C(Nc1c[nH]nc1C(=O)NC1CCNCC1)c1cc(F)cc(F)c1 — remaining binding (binding; competition with immobilised ligand; 1 µM): 33%
CCC(=O)N[C@@H]1CC[C@H](C(=O)N(C)c2ccc(-c3nc4ccccc4o3)cc2)C1 — remaining binding (cell-free assay; competition with immobilised ligand; 1 µM): 100%
C[C@@H]1CCN(c2nccc(-c3cnn4ncccc34)n2)C1 — remaining binding (binding; 1 µM): 61%
C[C@@H](c1ccc(-n2cnc3c(N)ncnc32)cc1)N1CCc2nn(C)c(Cc3ccccc3)c2C1=O — remaining binding (binding; competition with immobilised ligand; 0.1 µM): 80%
COc1ncc2cc3ccccc3nc2c1C#N — remaining binding (cell-free assay; competition with immobilised ligand; 5 µM): 98%
CC1=C(C#N)[C@@H](c2ccc3[nH]nc(C)c3c2)C(C#N)=C(c2ccc(Cl)cc2)N1 — remaining binding (cell-free assay; competition with immobilised ligand; 1 µM): 86.1%
c1cncc(-c2cccc(Nc3nccc(NC4CCCCC4)n3)c2)c1 — remaining binding (binding; competition with immobilised ligand; 10 µM): 53%
CN(C)C(=O)Cn1cc(-c2nc(C3(c4ccc(-c5cnc(N)nc5)cc4)CC3)no2)cn1 — remaining binding (cell-free assay; competition with immobilised ligand; 1 µM): 94%
COc1cnc(Nc2cccc(S(N)(=O)=O)c2)nc1N1CCN(c2ccccc2)C(=O)C1 — remaining binding (binding; competition with immobilised ligand; 1 µM): 100%
CN(CCCC(F)(F)F)c1nccc(-c2cnn3ncccc23)n1 — remaining binding (binding; 1 µM): 100%
O=C(c1ccc(Nc2ncc(Cl)c(-c3cc4ccccc4s3)n2)cc1)N1CCC(N2CCCC2)CC1 — remaining binding (binding; competition with immobilised ligand; 1 µM): 0.2%
CN(C)c1nccc(-c2cnn3ncccc23)n1 — remaining binding (binding; 1 µM): 49%
O=C(O)[C@H]1[C@H](Cn2nnc3ccccc3c2=O)CC[C@@H]1C(=O)c1ccc(OCCC2CCOCC2)cc1 — remaining binding (cell-free assay; competition with immobilised ligand; 1 µM): 100%
CN(C)c1ncc(F)c(-c2cnn3ncccc23)n1 — remaining binding (binding; 1 µM): 57%
C[C@H](NC(=O)c1cnc2n1[C@](C)(Cc1ccc(C#N)cc1)C(=O)N2c1cc(Cl)c(F)c(Cl)c1)C(=O)NC1(c2ccccn2)CC1 — remaining binding (cell-free assay; competition with immobilised ligand; 1 µM): 100%
N[C@H]1CCN(c2nccc(-c3cnn4ncccc34)n2)C1 — remaining binding (binding; 1 µM): 98%
CC(C)(O)c1cncc(-c2nc3ccc(F)cc3n2C2CC2)c1 — remaining binding (cell-free assay; competition with immobilised ligand; 1 µM): 100%
